Ecoli tolC: E. coli tolC mutant growth inhibition; E. coli BW25113 tolC mutant growth, OD615; growth inhibition, % at 10 µM (by protocol); 2.2% of 65,000 active; AID 573;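 active = growth inhibition at or above a cutoff equal to the mean over every tested compound plus 3 SD, cut at about 60% in these data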;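 note: growth measured after 20 h incubation at 37 °C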
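Assay system: tolC-deleted E. coli BW25113. Medium: kanamycin-containing LB broth (50 µg/mL). Dosing: 10 µM final, single dose. Timing: bacterial growth with compound for 20 h at 37 °C. Detection: A615 absorbance measurement. Read-out basis: growth inhibition in percent.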
PostGolgi yeast: growth inhibition of a yeast mutant, post-Golgi transport screen. inhibition, % at 10 µM. AID 739. post-Golgi transport phenotypic cell assay. 0.9% of 98,000 active;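 note: yeast cells grown in 1536-well plates; yeast grown about 18 h at 30C before absorbance read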
Cav3 T inh: inhibitors of human Cav3.2 T-type calcium channel; Cav3.2-expressing cells, Fluo-4 calcium fluorescence FDSS; hits give low values; O95180; B-score at 10 µM; 4% of 100,000 active;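 active = single-dose well whose peak fluorescence ratio is a statistical outlier from its plate by either plate-standardised score or position-corrected B-score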
PostGolgi ctrl: growth of the yeast control strain, post-Golgi counter-screen | 5% of 98,000 active | AID 738 | efflux-deficient yeast background strain, growth absorbance A615, 16 h | inhibition, % at 10 µM
E coli WT exp: blocks growth of wild type E. coli BW25113 | growth inhibition, % at 100 µM | OD600 absorbance | AID 710 | 0.15% of 98,000 active;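 active = growth inhibition above about 50% at one test dose, limit read from the data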;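 note: growth measured after 20 h incubation at 37 °C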
Pyk2 oligo antag: Pyk2 (human) oligomerization antagonism; Q293 cells, Pyk2 FERM NanoBiT luminescence; hits give low values; z-score (the deposit names both 25 µM and 10 µM); 0.83% of 99,000 active;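 active = Z-score of -3 or lower, scaled per plate to the spread of control and sample wells; inactive = z-score above -3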;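 note: negative z-score means lost luminescence so less FERM oligomerization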
Target sequence (Q14289 whole entry, looked up): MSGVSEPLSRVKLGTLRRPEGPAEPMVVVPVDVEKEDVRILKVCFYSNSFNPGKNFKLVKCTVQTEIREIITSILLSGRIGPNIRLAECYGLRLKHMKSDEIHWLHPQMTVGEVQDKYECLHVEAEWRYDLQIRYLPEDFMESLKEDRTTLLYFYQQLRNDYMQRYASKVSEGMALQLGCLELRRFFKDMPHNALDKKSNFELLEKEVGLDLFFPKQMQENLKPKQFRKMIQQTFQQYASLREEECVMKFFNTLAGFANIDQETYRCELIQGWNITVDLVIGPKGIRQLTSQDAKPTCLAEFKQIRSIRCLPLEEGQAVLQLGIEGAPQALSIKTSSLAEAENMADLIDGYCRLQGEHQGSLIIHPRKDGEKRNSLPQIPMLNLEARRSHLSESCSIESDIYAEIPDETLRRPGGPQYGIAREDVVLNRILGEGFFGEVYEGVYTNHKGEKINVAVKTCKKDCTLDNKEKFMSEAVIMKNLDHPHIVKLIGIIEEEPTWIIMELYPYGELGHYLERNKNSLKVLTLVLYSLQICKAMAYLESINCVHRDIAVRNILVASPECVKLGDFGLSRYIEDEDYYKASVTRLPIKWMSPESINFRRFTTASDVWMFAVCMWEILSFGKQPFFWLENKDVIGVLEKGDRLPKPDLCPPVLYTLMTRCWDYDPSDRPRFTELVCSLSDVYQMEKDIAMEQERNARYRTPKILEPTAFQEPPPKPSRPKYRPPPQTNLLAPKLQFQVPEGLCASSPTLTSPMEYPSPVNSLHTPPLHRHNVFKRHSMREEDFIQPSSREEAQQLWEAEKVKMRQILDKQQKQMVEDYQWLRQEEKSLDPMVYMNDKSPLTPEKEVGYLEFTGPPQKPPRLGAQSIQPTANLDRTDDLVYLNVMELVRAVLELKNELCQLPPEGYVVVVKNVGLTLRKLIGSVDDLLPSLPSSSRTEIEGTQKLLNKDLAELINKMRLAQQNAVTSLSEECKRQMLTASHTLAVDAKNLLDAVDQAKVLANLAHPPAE
Of the large screens only hits and unclear results are named; the others gave an inactive call. Hits are enriched below; roughly 8.7% of the tested compounds scored in any of these assays. Cut-off read from the data, not from the text of the source, unless noted: active = inhibition above about 30%; inactive = the rest.

CCC(C(=O)Nc1cccc(C(F)(F)F)c1)c1ccccc1 (configuration not stated)	Cav3 T inh -6.8 (no result: Ecoli tolC)
COc1ccc(C2C(C(=O)NCCN(C)C)c3ccccc3C(=O)N2C)cc1OC (configuration not stated)	none
COc1ccc(/C=c2/sc3n(c2=O)NC2(c4ccccc4)N(C)C(=O)N(C)C2(c2ccccc2)N=3)cc1 (configuration not stated)	none (no result: Ecoli tolC)
Clc1c(CSc2nc3ccccc3o2)nc2sccn12	PostGolgi ctrl 36
Cc1ccc(C(=O)NC(=S)NNC(=O)c2ccccc2[N+](=O)[O-])cc1	Cav3 T inh -8 (no result: Ecoli tolC, PostGolgi yeast, PostGolgi ctrl, E coli WT exp)
COc1ccc(NC(=O)c2nc3nccc(C)n3n2)cn1	none (no result: Ecoli tolC)
CCS(=O)(=O)c1ccc(S(=O)(=O)CC)s1	none
COc1ccc(/C=C/C(=O)OC(C)CN2CCOCC2)cc1 (configuration not stated)	none (no result: Ecoli tolC)
CCN(CC)S(=O)(=O)c1cccc(C(=O)N[C@H](C(=O)NCc2ccccc2F)C(C)C)c1	none (no result: Ecoli tolC)
CC1=C(C(=O)OCC(C)C)[C@]23C(=O)c4ccccc4[C@@]2(O1)OC(N)=C3C#N	none (no result: Ecoli tolC, PostGolgi yeast, PostGolgi ctrl, E coli WT exp)
C=CCSc1n[nH]c(-c2ccc(OCCCC)cc2)n1	Ecoli tolC 86
N#Cc1nc(-c2ccccc2Cl)oc1NCc1ccco1	PostGolgi ctrl 31
CCCC1CCC(c2nc(-c3cccnc3)no2)CC1 (configuration not stated)	none
Cc1ccc2cc(CN(CCCO)S(=O)(=O)c3cccc4nsnc34)c(=O)[nH]c2c1	none (no result: Ecoli tolC, Cav3 T inh)
CC(C)(C)n1nnnc1C(c1ccc(C(F)(F)F)cc1)N(Cc1ccc(F)cc1)Cc1ccco1 (configuration not stated)	Cav3 T inh -4.3 (no result: Ecoli tolC, PostGolgi yeast, PostGolgi ctrl, E coli WT exp)
O=C(NC1=NCCS1)c1sc2ccccc2c1Cl	none (no result: Ecoli tolC)
COc1ccc(Cc2nc(N)nc(N)n2)cc1	none (no result: Ecoli tolC, PostGolgi yeast, PostGolgi ctrl, E coli WT exp)
S=C(NCCSCc1ccccc1Cl)Nc1ccccc1	Cav3 T inh -6.4 (no result: Ecoli tolC)
O=C(Nc1ccc(Br)cn1)C1CCCN1S(=O)(=O)c1ccccc1 (configuration not stated)	none (no result: Ecoli tolC)
CC(C)Cc1cc(C(=O)Nc2sc3c(c2C#N)CCCC3)no1	Ecoli tolC 79.2 (no result: Pyk2 oligo antag)
COc1cccc(C(=O)Nc2cccc(-c3nnc(-c4ccccc4)o3)c2)c1	none (no result: PostGolgi yeast, Cav3 T inh, PostGolgi ctrl, E coli WT exp, Pyk2 oligo antag)
O=C(Cc1ccccc1)NCc1ccc2c(c1)OCO2	none (no result: Ecoli tolC)
O=C(Nc1c(C(=O)N2CCOCC2)cnn1-c1ccccc1)c1ccco1	none
CC(C)(C)n1nnnc1C(c1ccc(C(F)(F)F)cc1)N(Cc1ccccc1)Cc1ccco1 (configuration not stated)	none (no result: Ecoli tolC, Cav3 T inh)
O=C(Cc1cccs1)N(Cc1cccs1)C1(C(=O)NC2CCCCC2)CCCCC1	Cav3 T inh -5.5, PostGolgi ctrl 31, Pyk2 oligo antag -4.5 (no result: Ecoli tolC)
COCCN(CCOC)S(=O)(=O)c1ccc(C(=O)Nc2nnc(C3CC3)o2)cc1	none
N#CC1=C(N)NC(SCc2ccc(F)cc2)=C(C#N)C12CCCCC2	PostGolgi yeast 99, PostGolgi ctrl 68 (no result: Cav3 T inh)
CC(C)N(C(=O)c1ccccc1-c1ccccc1)C(C)C	Cav3 T inh -4.6 (no result: Ecoli tolC)
CN1C(=O)c2cccc(NC(=O)CCc3ccccc3)c2C1=O	none (no result: Pyk2 oligo antag)
O=C(CC1Nc2ccccc2NC1=O)Nc1cc(Cl)cc(Cl)c1 (configuration not stated)	PostGolgi ctrl 66.8 (no result: Ecoli tolC)
Cn1nnc2cc(C(=O)Nc3cccnc3)ccc21	PostGolgi yeast 39
COc1ccc(S(=O)(=O)Cc2ccc(C(=O)N3CCN(c4ncccn4)CC3)o2)cc1	none (no result: PostGolgi yeast, Cav3 T inh, PostGolgi ctrl, E coli WT exp, Pyk2 oligo antag)
CC1CCN(c2nc3ccccc3nc2C(C#N)S(=O)(=O)c2ccccc2)CC1 (configuration not stated)	Ecoli tolC 76.4 (no result: PostGolgi yeast, Cav3 T inh, PostGolgi ctrl, E coli WT exp, Pyk2 oligo antag)
Cc1ccc(NC(=O)c2cccc(Cl)c2)nc1	none
O=C(CSc1nc(Cc2ccccc2)nc2ccccc12)Nc1nc2c(s1)CCCC2	Cav3 T inh -4.8, PostGolgi ctrl 40 (no result: Ecoli tolC)
CCc1ccc2oc(-c3cc(N=Cc4cccc(OC)c4O)ccc3O)nc2c1	PostGolgi ctrl 33.4 (no result: Pyk2 oligo antag)
c1csc(CSc2nc3ccccc3s2)c1	none
CCC(C)(C)C(=O)Nc1ncc(S(=O)(=O)c2ccc([N+](=O)[O-])cc2)s1	Cav3 T inh -5.2 (no result: Ecoli tolC)
Cc1noc(C)c1Cn1nc(C(=O)O)c2ccccc2c1=O	none (no result: Cav3 T inh)
CC1(C)Cc2c(sc3nc4n(c(=N)c23)CCC4)CO1	none
Cc1nn(Cc2ccc(Cl)c(Cl)c2)c(C)c1NC(=O)c1cn(-c2ccccc2)nc1-c1ccccc1	Cav3 T inh -5.09 (no result: Ecoli tolC)
Cc1ccc(-c2nn(-c3ccccc3)c3[nH]c(=O)c(CNCc4ccccc4)cc23)cc1	Cav3 T inh -3.6 (no result: Ecoli tolC, PostGolgi yeast, PostGolgi ctrl, E coli WT exp)
